# Experimental data as given in PubChem BioAssay AID463141 (The Scripps Research Institute Molecular Screening Center, 2010).
# Several values for one entry are separate records, joined by “and”; a condition that tells them apart may be missing. Equal entries are not always repeated. Out of some 330,000 compounds screened, about 350 (0.11%) were called active. The list comes from a sample in which actives are over-represented; it also holds similar structures and randomly drawn compounds. Unmarked numbers belong to inactive results.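 How the source made its calls: active means activation above the mean of all tested compounds plus 3 SD (cut at about 21% in these data); inactive means the rest.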
# Molecular target: Caspase-3 (Homo sapiens) (UniProt P42574)
# Sequence (P42574 whole entry D9A/D28A/D175A): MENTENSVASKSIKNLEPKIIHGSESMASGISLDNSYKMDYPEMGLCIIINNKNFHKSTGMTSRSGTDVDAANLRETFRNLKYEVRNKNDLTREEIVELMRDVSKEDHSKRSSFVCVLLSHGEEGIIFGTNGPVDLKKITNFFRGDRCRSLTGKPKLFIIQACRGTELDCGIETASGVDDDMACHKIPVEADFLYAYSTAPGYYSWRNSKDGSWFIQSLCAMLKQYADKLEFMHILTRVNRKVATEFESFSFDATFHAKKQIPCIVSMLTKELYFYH
# Test: activators of human procaspase-3 D3A mutant, primary screen, biochemical, absorbance, PC-3 D3A mutant, single concentration (AID 463141);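 further: 0% = DMSO alone and 100% = DMSO wells spiked with extra 5 µM PC-3 D3A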
# Conditions: recombinant procaspase-3 D3A, Ac-DEVD-pNA absorbance 405 nm; at 8.5 µM; stronger effect = higher value
# Method in brief: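 Assay system: Autoprocessing-dead procaspase-3 D3A mutant enzyme; also added: Ac-DEVD-pNA; doses: one concentration, 8.5 µM nominal, 0.8% DMSO; times: 1 h compound preincubation, 2 h substrate hydrolysis at 25 °C; technique: 405 nm absorbance of p-nitroaniline, reads at 0 and 120 min; measure: % activation between DMSO and enzyme-spiked controls; repeats: single replicate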
row,Compound,activation
1,CN1CCN(CCCNC(=O)c2ccc(/C=C3\Oc4ccccc4N(Cc4ccc(Cl)cc4)C3=O)cc2)CC1,38.4% (active)
2,COC(=O)Cc1cnc(NC(=O)CSc2nc(C(C)C)cc(=O)[nH]2)s1,5.45%
3,O=C(COC(=O)C1CC2CCCC(C1)C2=O)NC(=O)c1ccccc1 (stereo unspecified),-4.78%
4,COc1ccc(OC)c(Nc2nc3ccccc3n3cnnc23)c1,-2.95%
5,COc1ccc(CCNC(=O)COC(=O)C2CC2C)cc1 (stereo unspecified),9.52%
6,COc1ccccc1N1CCN(C(=O)c2ccc(NC3=NC4CS(=O)(=O)CC4S3)cc2)CC1 (stereo unspecified),-12%
7,O=C(NCc1ccccn1)Nc1ccc(Cl)cc1,-0.71%
8,CC1CCN(C(=S)NC2CC3CCC2C3)CC1 (stereo unspecified),-7.41%
9,CCOc1ccccc1CN1CCN(C2CCC2)CC1CCO (stereo unspecified),8.07%
10,COc1ccc2sc(-c3ccc(S(C)(=O)=O)cc3)c(C#Cc3cncn3C)c2c1,-7.99%
11,O=C(CSCc1ccccc1Cl)NNC(=O)c1ccccc1,-5.37%
12,COc1ccccc1CN(C)c1nnnn1-c1ccccc1,9.63%
13,Fc1ccc(N2N=C(c3cccs3)CC2c2ccco2)c(F)c1 (stereo unspecified),40% (active)
14,Cn1cnc([N+](=O)[O-])c1Sc1n[nH]c(N)n1,6.6%
15,NC(=O)c1ccccc1N=Cc1ccc2ccccc2c1,9.74%
16,COCCNC(=S)Nc1cc(S(=O)(=O)N2CCOCC2)ccc1N1CCCCC1,-18.3%
17,COc1ccc(CCNC(=O)COC(=O)c2ccc[nH]c2=O)cc1,23.9% (active)
18,CCn1c(SCC(=O)NC2=NCCS2)nnc1C(C)NC(=O)c1ccccc1F (stereo unspecified),2.41%
19,COc1ccccc1N1CCN(C(=O)c2cn(-c3ccccc3)nc2-c2cccnc2)CC1,-2.98%
20,COc1ccccc1N1CCN(C(=O)c2ccc(S(=O)(=O)N3CCCCC3)cc2)CC1,-4.47%
21,O=C1[C@H]2[C@@H](c3ccc(F)cc3)N3C(=O)N(c4ccc(C(F)(F)F)cc4)C(=O)[C@@]3(Cc3ccccc3)[C@H]2C(=O)N1C1CCCCC1,5.91%
22,O=C(CCNc1n[nH]c(=O)[nH]c1=O)N/N=C\c1ccc(Br)cc1,-3.48%
23,O=C(COc1ccccc1Cl)N1N=C(c2cccs2)CC1c1ccco1 (stereo unspecified),4.79%
24,O=C(CCN1CCN(C/C=C/c2ccccc2)CC1)Nc1ccccc1Cl,8.05%

row,Compound,activation
1,CCOc1ccc(S(=O)(=O)NCCSc2ccccc2)cc1,-4.36%
2,C=CCNC(=O)C1CC2c3ccccc3C1c1ccccc12 (stereo unspecified),5.82%
3,CCC(=O)Nc1c(C)n[nH]c1C,-3.68%
4,O=C(NCC(=O)N(c1ccccc1)C(C(=O)NCC1CCCO1)c1ccccc1)c1cccs1 (stereo unspecified),-3.61%
5,CSc1ccc(/C=C/C(=O)NC23CC4CC(CC(C4)C2)C3)cc1,2.05%
6,Cc1nn(C)cc1CNC(=O)Nc1ccc(Cl)cc1,31.2% (active)
7,COc1ccc(S(=O)(=O)N(CCCN2CCCC2=O)Cc2cc3c(C)ccc(C)c3[nH]c2=O)cc1,-7.13%
8,COc1cc(NC(=O)c2ccc(-c3csc(C)n3)cc2)c(OC)cc1Cl,3.93%
9,O=C(COC(=O)c1cccc(Cl)c1)NC(=O)NCc1ccccc1,7.09%
10,COCCCNC(=S)N(Cc1ccccc1)Cc1ccc(F)cc1,-1.61%
11,COc1ccc(CNC(=O)c2ccc(NS(=O)(=O)c3ccc4[nH]c(=O)[nH]c4c3)cc2)cc1OC,-5.34%
12,CC(=O)Oc1ccc2c(C)c(CC(C)O)c(=O)oc2c1 (stereo unspecified),24.1% (active)
13,CN(C)C(=O)N=NC(=O)N(C)C,-12.2%
14,CC(C)OC(=O)c1cc(NC(=O)C2C3CCC(O3)C2C(=O)O)cc(C(=O)OC(C)C)c1 (stereo unspecified),-5.36%
15,CC(NC(=O)c1ccccc1C(=O)O)c1ccc(-n2ccnc2)cc1 (stereo unspecified),-0.91%
16,CC1CCN(C(=S)NC(=O)c2ccccc2Br)CC1,-4.02%
17,COc1ccc(NS(=O)(=O)c2ccc(C)c(C(=O)N(C)Cc3ccc(OC)cc3OC)c2)cc1,10.5%
18,CCCc1cc(=O)oc2c(C)c(OCC(=O)Nc3ccccn3)ccc12,-8.09%
19,Cc1ccccc1CSCCNC(=O)c1ccc(N(C)S(=O)(=O)c2ccccc2)cc1,-1.26%
20,O=C(NCCS(=O)(=O)c1ccc(Br)cc1)c1ccccc1Cl,3.23%
21,COc1cccc(-c2cc3nc4c(c(N5CCC6(CC5)OCCO6)n3n2)CCCC4)c1,5.55%
22,O=C(CCCn1c(=O)c2sccc2n(CC(=O)NCC2CCCO2)c1=O)NCc1ccco1 (stereo unspecified),3.97%
23,COc1cccc(NC(=S)C(C#N)=C2N(C)c3ccccc3N2C)c1,0.38%
24,O=C(NCc1cccnc1)Nc1cccc(NC(=O)NCc2cccnc2)c1F,2.89%

row,Compound,activation
1,FC(F)(F)c1cccc(-c2nc(COc3ccc(Cl)cc3Cl)no2)c1,-1.22%
2,Oc1ccccc1C1=NN(c2ccccc2)C(c2ccccc2)C1 (stereo unspecified),32.8% (active)
3,COc1ccc(-c2sc3ccc(OC)cc3c2C#Cc2ccccn2)cc1,21.3% (active)
4,CCOC(=O)CCC(=O)OCC(=O)NC(C)C1CC2CCC1C2 (stereo unspecified),2.01%
5,O=C1c2ccccc2C(O)N1Cc1ccccc1Cl (stereo unspecified),-2.13%
6,CC(C)COP(=O)(c1ccc(N(C)C)cc1)C(Nc1ccccc1)c1cccnc1 (stereo unspecified),5.66%
7,O=C(CSC1=NS(=O)(=O)c2cc(F)ccc2N1)Nc1ccccc1F,-6.67%
8,CN1CCCN(C(=O)C2CCCCC2)CC1,5.38%
9,O=S(=O)(O)Oc1c[nH]c2ccccc12,4.41%
10,Cc1ccc(C(=O)CN2C(=O)NC3(CCc4ccccc43)C2=O)c(C)c1 (stereo unspecified),6%
11,CC1(C)Cc2c(C#N)c(SCc3nc4ccccc4[nH]3)nc(N3CCOCC3)c2CO1,30.9% (active)
12,COC(=O)Cc1cc(=O)oc2c(C)c(O)ccc12,22.9% (active)
13,COC(=O)Cc1c(C)c2ccc(OCC(=O)NCc3ccc4c(c3)OCO4)cc2oc1=O,0.37%
14,CCCOn1c(-n2nc(C)cc2C)nc2ccccc2c1=O,7.25%
15,Cc1cccc(C2C3=C(CCCC3=O)N=C3c4ccccc4C(=O)C32)c1 (stereo unspecified),-13.4%
16,COc1ccc(-c2noc(CCC(=O)N3CCN(c4cccc(C)c4)CC3)n2)cc1,-0.7%
17,CC(C)NC(=S)N1CCN(S(C)(=O)=O)CC1,9.6%
18,COc1ccc(C2CC(c3cccs3)=NN2c2ccccc2)cc1 (stereo unspecified),-24.6%
19,CCOc1ccccc1NC(=O)C1CCCN(S(=O)(=O)c2ccccc2)C1 (stereo unspecified),2.37%
20,O=C(CC(NC(=O)c1ccccc1)c1ccccc1)Nc1ccc(F)c(F)c1 (stereo unspecified),5.87%
21,COC(=O)C(C(=O)Nc1cccc(Cl)c1C)C1CCCC1 (stereo unspecified),1.15%
22,COc1ccc(CCNC(=O)COC(=O)c2cc(=O)c3ccccc3o2)cc1,-1.38%
23,Cc1ccc(NC2CCCN(C(=O)CCc3cn[nH]c3)C2)cc1C (stereo unspecified),8.07%
24,CCN(Cc1ccccc1)S(=O)(=O)c1cc(C(=O)O)ccc1OC,5.66%

row,Compound,activation
1,COc1ccccc1C1C(C#N)=C(N)Oc2c1c(-c1ccccc1)nn2-c1ccccc1 (stereo unspecified),3.18%
2,CCn1c(SCC(=O)Nc2ccc(C)cc2)nc2nc3c(cc2c1=O)CCCC3,3.79%
3,c1ccc2cc(CCCc3cc4ccccc4cn3)ncc2c1,-5.39%
4,O=C(CN1CCC(O)(c2cccc(C(F)(F)F)c2)CC1)NCCc1ccccc1,2.72%
5,COCCn1c(SCC(=O)Nc2nc(C)cs2)nnc1C(C)C,2.76%
6,CN1CC(=O)N=C1N,6.53% and -3.63%
7,CCCc1nc2c(C)cc(-c3nc4ccccc4n3C)cc2n1Cc1ccc(-c2ccccc2C(=O)O)cc1,5.04%
8,COc1cc(/C=C/C(=O)OCC(=O)Nc2cccc(Oc3ccccc3)c2)ccc1O,-1.86%
9,COc1cc(CNCc2cccs2)cc(Br)c1OC,2.29%
10,Cc1nnc(SCC(=O)Nc2ncc3c(n2)CC(C)(C)CC3=O)s1,-5.45%
11,NC[C@H](Cc1ccccc1)NCCc1cc(C(F)(F)F)cc(C(F)(F)F)c1,-5.68%
12,COC(=O)c1ccc(CNC(=O)C2CCC(=O)N(Cc3ccccn3)C2)cc1 (stereo unspecified),4.62%
13,Cc1nn(C)cc1C(=O)NNC(=S)Nc1ccc(Cl)cc1,-4.7%
14,O=C(Nc1ccccc1Cl)/C(Cl)=C(\Cl)S(=O)c1ccccc1 (stereo unspecified),-26.7%
15,COC(=O)[C@]1(S(=O)(=O)c2ccccc2)C[C@@H]2ON=C(c3ccc(OC)cc3)[C@@H]2C1,-6.69%
16,CN(C)c1ccc(C=NCCc2ccc(S(N)(=O)=O)cc2)cc1,8.03%
17,COc1ccc(CN2CCN(C(=O)CCC(=O)Nc3nnc(C(C)C)s3)CC2)cc1F,-6.44%
18,O=C(CCNS(=O)(=O)c1ccccc1C(F)(F)F)Nc1ccncc1,1.72%
19,ONC(=Nc1ccc(Cl)cc1)c1ccccc1Cl,4.43%
20,O=P(c1cccs1)(c1cccs1)c1cccs1,-8.39%
21,Cc1ccc(Cl)cc1NC(=O)C1CCN(S(C)(=O)=O)CC1,-5.8%
22,N#Cc1ccc(C2N=C(c3ccccc3)NO2)cc1 (stereo unspecified),-2.62%
23,CCN1CCN(C(=O)C2(NC(=O)Nc3cccc(F)c3)CCCCC2)CC1,-1.86%
24,Cc1ccc(C)c(NC(=O)COC(=O)c2nn(C)c(=O)c3ccccc23)c1,14.6%
